Bioassay records deposited in PubChem by several laboratories.
XBP1 UPR activ: activators of adaptive arm of unfolded protein response (XBP1); CHO-XBP1 luciferase reporter, IRE1-XBP1 UPR activation, luminescence; percent of tunicamycin response, DMSO as zero; activation, % at 20 µM; 330,000 compounds, 0.33% hits; AID 463104;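 active = versus positive control, 20 µM dose yields 30% or more activation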
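Material: CHO cell line with stable XBP1 luciferase reporter; buffer or medium: F12 medium containing 10% fetal bovine serum; compound: single point, 20 µM final compound, 1% DMSO; incubation: 6 h treatment, 37 °C; measured by: glow luminescence from Steady-Glo reagent; evaluation: activation, % of tunicamycin; control set: tunicamycin high, DMSO low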
UCH37 inh: inhibitors of human deubiquitinating enzyme UCH37; 330,000 compounds, 0.33% hits; purified proteasome/UCH37, Ub-AMC cleavage fluorescence; inhibition, % (concentration not given with the values);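 active = mean inhibition over replicate wells above about 20%, limit read from the data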
Target sequence (Q9Y5K5 whole entry, looked up): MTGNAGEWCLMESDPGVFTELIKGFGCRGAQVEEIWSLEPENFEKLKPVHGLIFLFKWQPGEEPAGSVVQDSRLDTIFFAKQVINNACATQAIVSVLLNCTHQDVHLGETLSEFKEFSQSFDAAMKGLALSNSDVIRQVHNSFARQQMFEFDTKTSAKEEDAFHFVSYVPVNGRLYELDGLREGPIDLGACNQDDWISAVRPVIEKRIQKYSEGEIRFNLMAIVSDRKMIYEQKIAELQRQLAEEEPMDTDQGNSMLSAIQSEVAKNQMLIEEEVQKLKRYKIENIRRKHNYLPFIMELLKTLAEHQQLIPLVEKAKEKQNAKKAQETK
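Material: human UCH37 enzyme supplied as purified proteasome complex / Amount: 0.15 nM proteasome as dispensed / Buffer or medium: pH 7.4 Tris-HCl (50 mM) with ovalbumin, ATP-MgCl2, DTT / Times: preincubation 30 min, reaction 25 min, room temperature / Technique: AMC fluorescence from Ub-AMC cleavage, excitation 355 nm, emission 460 nm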
CTSL1 counter: blocks F. hepatica cathepsin L1 in PFM18AAP counter-screen; recombinant F. hepatica cathepsin L1, Z-Leu-Arg-MCA fluorescence; inhibition, % at 5.96 µM; 300,000 compounds, 0.49% hits;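 active = inhibition above the mean of all tested compounds plus 3 SD, set per screening campaign, cut at about 17% in these data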
CHOP inhibitor: CHOP inhibition in unfolded protein response | CHO-K1 CHOP-promoter luciferase, tunicamycin-induced, 15-18 h | inhibition, % at 10 µM | 220,000 compounds, 3.8% hits;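 active = compounds that reduced the stress-induced luciferase reporter signal by more than about 70% of percent inhibition, limit read from the data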
CHOP UPR activ: activators of apoptotic arm of unfolded protein response (CHOP); 330,000 compounds, 0.34% hits; CHO-CHOP luciferase reporter, UPR activation, luminescence; percent of tunicamycin response over DMSO baseline; activation, % at 10 µM; AID 449763;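 active = at 10 µM dose, activation of 40% or more, normalized to positive control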
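Material: CHO-CHOP cells, stable luciferase reporter of PERK-eIF2a-CHOP signalling; quantity: 500 reporter cells seeded per well; buffer or medium: F12 medium containing 10% fetal bovine serum; compound: one dose, 10 µM in 0.5% DMSO; incubation: 6 h compound treatment, 37 °C; measured by: Steady-Glo luciferase luminescence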
Large screens that a line does not name were inactive. Shown is part of a subset that was picked to be rich in hits.

CCOP(=O)(OCC)C(=NOC(=O)c1ccccc1C)C(N)=O	none (no result: XBP1 UPR activ, CTSL1 counter, CHOP inhibitor, CHOP UPR activ)
Cc1cc(NC(=O)c2cc(-c3ccccc3)on2)n(-c2ccccc2)n1	CHOP inhibitor 76.1
O=S(=O)(NCCc1csc(-c2cccnc2)n1)c1ccc(Cl)s1	CHOP inhibitor 78
CCOC(=O)C1=C(O)c2ccccc2C(=O)/C1=C\c1ccc(CC)cc1	CHOP inhibitor 87 (no result: XBP1 UPR activ, CHOP UPR activ)
Cc1nc(SCC(C)C)[nH]c(=O)c1Cc1ccccc1	CHOP inhibitor 83.0
Cn1cccc1/C=C1\SC(=S)N(Nc2ccccc2)C1=O	none
COc1ccc(C=NN(C)C2=NS(=O)(=O)c3ccccc32)cc1	none (no result: XBP1 UPR activ, CTSL1 counter, CHOP inhibitor, CHOP UPR activ)
COc1ccccc1N1C(=O)C(Cl)=C(Nc2ccccc2O)C1=O	none (no result: XBP1 UPR activ, UCH37 inh, CTSL1 counter, CHOP UPR activ)
Cc1cc(=O)n2[nH]c(=O)c(N=Nc3ccccc3)c2[nH]1	none
CN(C)c1cccc(C(=O)NN=Cc2ccsc2)c1	none (no result: XBP1 UPR activ, CTSL1 counter, CHOP inhibitor, CHOP UPR activ)
Cc1cccc(N2CC(C(=O)NCCC3=CCCCC3)CC2=O)c1C (stereo not drawn)	UCH37 inh 23 (no result: CHOP inhibitor)
Cc1ccc(-c2cc(C(=O)NN=Cc3ccc([N+](=O)[O-])o3)c3ccccc3n2)o1	none (no result: XBP1 UPR activ, CTSL1 counter, CHOP inhibitor, CHOP UPR activ)
O=C(CNCCC1=CCCCC1)Nc1ccccc1N1CCCCC1	CHOP inhibitor 92
CC(C)CC(=O)Nc1ccccc1N1CCCC1	none
CC1/C(=N/O)CC(c2ccccc2)N(C)C1c1ccccc1 (stereo not drawn)	CHOP inhibitor 93.4 (no result: UCH37 inh)
O=S(=O)(NN=C/C=C/c1ccccc1)c1ccccc1	none (no result: XBP1 UPR activ, CTSL1 counter, CHOP inhibitor, CHOP UPR activ)
O=C1C(Cl)=C(Nc2ccccc2O)C(=O)N1c1ccccc1	CTSL1 counter 73
CCCCOc1ccccc1Cn1c(=O)oc2ccccc21	CHOP inhibitor 88
COc1ccc(NC(=O)Nc2ccc(C(=O)N3CCOCC3)cc2)cc1OC	none (no result: CHOP inhibitor)
CCOc1cc(C=NNC(=O)c2cccnc2)ccc1O	none (no result: XBP1 UPR activ, CTSL1 counter, CHOP inhibitor, CHOP UPR activ)
CCOC(=O)c1c(-c2ccco2)csc1NC(=O)COC(=O)c1cnccn1	CTSL1 counter 40 (no result: CHOP inhibitor)
COc1ccc(-c2cc(C(=O)Nc3cc(C)nn3-c3ccccc3)no2)cc1	none
CCCOc1ccc(S(=O)(=O)NCc2ccc(OC)cc2)cc1	CHOP inhibitor 80
COc1ccc(C(C)=NNC(=O)CNC(=O)c2cccnc2)cc1OC	none (no result: XBP1 UPR activ, CTSL1 counter, CHOP inhibitor, CHOP UPR activ)
COCC(=O)OC/C(O)=C(\C#N)c1nc2ccccc2[nH]1	none
Nc1nc(NC(=O)c2ccccc2)nn1-c1ccccc1	none
CSc1nnc(-c2ccco2)c(-c2ccco2)n1	CTSL1 counter 53.0
Cc1ccc(C(=O)Cc2ccccc2)c(O)c1	none (no result: XBP1 UPR activ, CTSL1 counter, CHOP inhibitor, CHOP UPR activ)
COc1ccc(CNS(=O)(=O)c2ccc(OC)cc2)cc1	none
O=C(Nc1cccnc1)c1c(O)c2cccc3c2n(c1=O)CC3	CHOP inhibitor 80
COc1cccc(C=NNC(=O)CNC(=O)COc2ccccc2)c1O	none (no result: XBP1 UPR activ, CTSL1 counter, CHOP inhibitor, CHOP UPR activ)
O=c1cc(N=Nc2ccc(Cl)cc2)[nH]c(=O)[nH]1	CHOP inhibitor 105.2 (no result: XBP1 UPR activ, CHOP UPR activ)
CN(C)C=Nc1cc(=O)n(C)c(=O)n1Cc1ccccc1	none (no result: XBP1 UPR activ, CTSL1 counter, CHOP inhibitor, CHOP UPR activ)
CC(C)CC(=O)NC(=S)Nc1ccccc1N1CCCC1	CTSL1 counter 20
Fc1ccc2c(Cl)c(-c3nnc(-c4cccs4)o3)sc2c1	CHOP inhibitor 91
CC1(c2ccccc2)NC(=O)N(CC(=O)Nc2ccccc2N2CCCC2)C1=O (stereo not drawn)	CTSL1 counter 18 (no result: CHOP inhibitor)
NC(=S)N=Nc1ccc(NN=C(N)N)cc1	CTSL1 counter 45.9 (no result: CHOP inhibitor)
NC(=O)CC(NC(=O)Cc1cccc2ccccc12)c1ccc(NCCc2ccccc2F)c([N+](=O)[O-])c1 (stereo not drawn)	CHOP inhibitor 91.0
CN1CCN(c2oc(Cc3cccc4ccccc34)nc2C#N)CC1	none
COc1ccc(S(=O)(=O)n2nc(OC(=O)C3CCCCC3)cc2N)cc1	CHOP inhibitor 73.8
CCc1ccc(NC(=O)C(=O)NN=C(C)CC(=O)NCCOC)cc1	none (no result: XBP1 UPR activ, CTSL1 counter, CHOP inhibitor, CHOP UPR activ)
Cc1ccc(-c2nc(N)sc2C)cc1	none
CCN(CC)C(=O)C1CCCN(c2ccc([N+](=O)[O-])cc2C=NNC(=O)c2ccc([N+](=O)[O-])cc2)C1 (stereo not drawn)	none (no result: XBP1 UPR activ, CTSL1 counter, CHOP inhibitor, CHOP UPR activ)
O=C1N(Nc2ccccc2)C(c2ccc(Br)cc2)C12CCCCC2 (stereo not drawn)	CHOP inhibitor 72.8
O=C(Nc1ccc(S(=O)(=O)NC2CCCCC2)cc1)c1ccc(Br)o1	CHOP inhibitor 82.8
COc1cc(C=NN(C)c2ccccc2)cc(Cl)c1O	none (no result: XBP1 UPR activ, CTSL1 counter, CHOP inhibitor, CHOP UPR activ)
COc1ccccc1C(=O)Oc1cc(N)n(S(=O)(=O)c2ccc(C)cc2)n1	CHOP inhibitor 78.5
